Experimental findings from ChEMBL document CHEMBL1955833, “Wnt inhibition correlates with human embryonic stem cell cardiomyogenesis: a structure-activity relationship study based on inhibitors for the Wnt response” (J Med Chem, 2012) are described below.

Each structure is given as a SMILES string. Activity calls are given as the source filed them.

The subject of data set [1] is H9. The data set is described as follows: Cardiogenic activity in human H9 cells after 14 days by MYH6-mCherry reporter gene assay relative to 4-[(1R,2S,6R,7S)-3,5-dioxo-4-azatricyclo[5.2.1.0~2,6~]dec-8-en-4-yl]-N-quinolin-8-ylbenzamide. In kind it is functional. An outline of the steps: (§1)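 hESC embryoid bodies grown to day 4, dissociated to single cells and plated in 384-well format with serial compound dilutions. At day 10 switched to serum-free medium with T3. At day 14 moved to PBS and imaged for red fluorescence. Total area and intensity of the MYH6-mCherry reporter were quantified per well and expressed as percent cardiogenesis, with the reference set to 100% at its maximum.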
(In general: Reporter assays use an easily measured gene product as a stand-in for the process of interest.)

The subject of data set [2] is HEK-293T. The data set is described as follows: Cytotoxicity against human HEK293T cells at 0.2 to 20 uM after 24 hrs by alamar blue assay. Format: cell-based. On the technique in general: Alamar Blue is a resazurin reagent that responds to reducing activity.
Data set [3] can be described thus: Chemical stability in phosphate buffer pH 7.4 at 10 uM after 30 hrs by HPLC analysis. In kind it is physicochemical. Conditions: pH 7.4, 30 h. An outline of the steps: (§2)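 Degradation followed by HPLC, and half-life determined where degradation occurred.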
Data set [4] relates to HEK-293T. The data set is described as follows: Inhibition of human recombinant TGFbeta2-induced Smad signaling in HEK293T cells at 0.01 to 5 uM by luciferase reporter gene assay. Format: cell-based. The method in brief:
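HEK293T cells carrying a SMAD response element reporter were stimulated with human recombinant TGFβ2. Compounds were incubated at 0.01, 0.1, 1 and 5 μM. Percent inhibition of the SMAD response was calculated relative to DMSO vehicle controls.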

Data set [5] can be described thus: Inhibition of beta-catenin-dependent canonical Wnt3 pathway in human HEK293T cells by luciferase reporter gene assay. In kind it is cell-based. The conditions noted are these: HEK-293T.
Data set [6] is described as follows: Cardiogenic activity in human embryonic stem cells at 2.5 uM by MYH6 reporter gene assay relative to control. Format: functional, Embryonic stem cell.
The nature of data set [7]: Cardiogenic activity in human embryonic stem cells at 2 uM by MYH6 reporter gene assay relative to control. Format: functional, Embryonic stem cell.
Data set [8] in a line: Inhibition of beta-catenin-dependent canonical Wnt3A pathway in human HEK293T cells at 1 uM by luciferase reporter gene assay. Format: cell-based. Conditions: HEK-293T. The method in brief:
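HEK293T cells transiently co-transfected with Super(8x)TOPflash (TCF-firefly luciferase), TK-Renilla luciferase for normalization, and a Wnt3A-expressing vector to activate the pathway. Compounds tested at a single concentration of 1 μM, alongside untreated and DMSO vehicle controls. Firefly signal normalized to Renilla.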

Data set [9] concerns H9. The data set is described as follows: Cardiogenic activity in human H9 cells at 10 uM after 14 days by MYH6-mCherry reporter gene assay relative to 4-[(1R,2S,6R,7S)-3,5-dioxo-4-azatricyclo[5.2.1.0~2,6~]dec-8-en-4-yl]-N-quinolin-8-ylbenzamide. In kind it is functional. The method in brief: as §1
A further data set has as its system Embryonic stem cell. The data set is described as follows: Cardiogenic activity in human embryonic stem cells at 50 uM by MYH6 reporter gene assay relative to control. Format: functional, cell-based.
The subject of data set [10] is H9. Nature of the data set: Cardiogenic activity in human H9 cells at < 0.15 uM after 14 days by MYH6-mCherry reporter gene assay relative to 4-[(1R,2S,6R,7S)-3,5-dioxo-4-azatricyclo[5.2.1.0~2,6~]dec-8-en-4-yl]-N-quinolin-8-ylbenzamide. Format: functional, cell-based. The method in brief:
as §1

A short description of data set [11]: Half life in phosphate buffer pH 7.4 at 10 uM by HPLC analysis. In kind it is physicochemical. An outline of the steps: as §2

By inhibition is commonly meant the percentage by which the read-out fell short of the control. The term IC50 denotes the concentration that inhibits the measured activity by half. Higher therefore signals weaker potency in that assay. One may read the half-life as the time needed for the level to fall by half in the phase considered. Read a low half-life as fast loss.

Regarding `O=C(Nc1cccc2cccnc12)c1ccc(N2C(=O)[C@@H]3[C@H](C2=O)[C@@H]2C=C[C@H]3C2)cc1`, the figures for the Activity entry in the data set with H9 [1] and with HEK-293T [2] were “Dose-dependent effect” and “Non-toxic”, respectively. Moreover, the Stability result in [3] is listed as “Stable”. The inhibition with HEK-293T [4] was below 20%.
With `Cc1ccc2nc(NC(=O)CSc3nc4c(c(=O)n3-c3ccc(F)cc3)SCC4)sc2c1`, half-maximal inhibition in data set [5] (IC50) required 538 nM. Also, in the data set on HEK-293T [2], the Activity result is recorded as “Non-toxic”. Besides, the “fold change (FC)” value in data set [6] was 1000.
In data set [5], `Oc1nc(-c2ccc(C(F)(F)F)cc2)nc2c1CSCC2` displayed an IC50 of 51 nM. In addition, the Activity result in the data set with HEK-293T [2] is “Non-toxic”. For the same molecule, the “fold change (FC)” value in data set [7] was 1000.
Regarding `O=C1[C@@H]2[C@@H]3CC[C@@H](C3)[C@@H]2C(=O)N1[C@H]1CC[C@H](C(=O)Nc2cccc3ccncc23)CC1`, the Activity result with H9 [1] is “Dose-dependent effect”; in the data set on H9 [1] (record 2) it was 25%; in the data set on H9 [9] it was 24%. In addition, the inhibition in [8] was determined as 91%. The molecule further displayed an IC50 in data set [5] of 93 nM.
In the data set with H9 [1], `O=C1[C@@H]2[C@@H]3CC[C@@H](C3)[C@@H]2C(=O)N1[C@H]1CC[C@H](C(=O)Nc2cccnc2)CC1` returned an Activity of 15%. In addition, the inhibition was 89% in [8] and below 20% with HEK-293T [4]. This molecule gave an IC50 in data set [5] of 120 nM. The Stability result in data set [3] was “Stable”.
For the molecule `COc1ccc(/C=C2/SC(=S)N(CCCC(=O)O)C2=O)cc1OC`, in the data set with Embryonic stem cell, the result was Active. In [5], the IC50 amounted to 728 nM. In addition, the Activity entry in the data set on HEK-293T [2] is on record as “Non-toxic”.
With `O=C1CCCc2cccc(NC(=O)[C@H]3CC[C@H](N4C(=O)[C@@H]5[C@@H]6CC[C@@H](C6)[C@@H]5C4=O)CC3)c21`, in the data set on H9 [1], the Activity came out at 176%. For the same molecule, the inhibition in data set [8] is 92%; in the data set on HEK-293T [4], below 20%. Further, inhibition in [5] was half-maximal at 7 nM (IC50). Besides, the result in the data set with H9 [10] was Active.
`O=C(Nc1ccc(N2C(=O)[C@@H]3[C@@H]4CC[C@@H](C4)[C@@H]3C2=O)cc1)c1cccc2cccnc12` showed an Activity with H9 [1] of 1%. Moreover, the inhibition in data set [8] came out at 91%. Also, in data set [5], the IC50 stood at 119 nM. Also, in data set [11], the half-life at 10 µM is 228 min.
With `CC(=O)c1ccccc1NC(=O)[C@H]1CC[C@H](N2C(=O)[C@@H]3[C@@H]4CC[C@@H](C4)[C@@H]3C2=O)CC1`, the Activity with H9 [1] came to 78%. Moreover, the inhibition is 91% in data set [8] and below 20% in the data set with HEK-293T [4]. For the same molecule, the IC50 in [5] stood at 6 nM. Besides, the outcome in the data set with H9 [10] was Active. Moreover, the Stability entry in data set [3] was “Stable”.
